Assay results as given in ChEMBL document CHEMBL1127042, “Molecular size and flexibility as determinants of selectivity in the oxidation of N-methyl-4-phenyl-1,2,3,6-tetrahydropyridine analogs by monoamine oxidase A and B” (J Med Chem, 1993).
“And” between values parts separate entries of the source, which are not always exact repeats. Identical values can stand only once.

What was measured:
[1] = molecular target: Amine oxidase [flavin-containing] A (Homo sapiens) (UniProt P21397); test: Ratio between TN and Km against MAO A
[2] = molecular target: T1, Amine oxidase [flavin-containing] B (Bos taurus, UniProt P56560); test: Turnover number against MAO B (umol of substrate/min per umol of enzyme).; settings: cattle
T1 sequence (P56560 whole entry): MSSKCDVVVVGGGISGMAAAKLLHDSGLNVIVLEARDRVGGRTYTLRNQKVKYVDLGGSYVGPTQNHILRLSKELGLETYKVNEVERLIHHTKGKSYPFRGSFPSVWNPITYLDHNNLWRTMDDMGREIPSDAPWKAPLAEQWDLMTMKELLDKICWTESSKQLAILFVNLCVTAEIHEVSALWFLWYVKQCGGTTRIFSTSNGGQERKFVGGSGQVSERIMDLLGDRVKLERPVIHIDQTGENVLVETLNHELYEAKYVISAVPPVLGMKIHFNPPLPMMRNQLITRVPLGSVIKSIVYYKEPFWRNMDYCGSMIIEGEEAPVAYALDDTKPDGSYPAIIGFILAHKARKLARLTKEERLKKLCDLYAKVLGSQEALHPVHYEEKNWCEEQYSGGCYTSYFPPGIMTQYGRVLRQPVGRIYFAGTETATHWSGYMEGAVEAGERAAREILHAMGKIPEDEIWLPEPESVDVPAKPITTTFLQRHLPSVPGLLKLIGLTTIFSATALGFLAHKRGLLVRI
Summary of the method: (§1)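 Beef liver MAO B, purified. Initial oxidation rates measured polarographically at 30 °C in sodium phosphate buffer, pH 7.2, with 0.2% (w/v) Brij-35. The reaction was started by adding enzyme, dosed so rates were measurable within 60-120 s. Vmax came from double-reciprocal plots. Turnover number was Vmax per flavin content. Flavin content came from the optical density change on anaerobic reduction by benzylamine.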

[3] = molecular target: T1, Amine oxidase [flavin-containing] B; test: Ratio of turnover number(TN)and Km for MAO B; settings: cattle
Summary of the method: as §1

[4] = molecular target: T2, Amine oxidase [flavin-containing] A (Homo sapiens, UniProt P21397); test: Turnover number against MAO A (umol of substrate/min per umol of enzyme).
T2 sequence (P21397 whole entry): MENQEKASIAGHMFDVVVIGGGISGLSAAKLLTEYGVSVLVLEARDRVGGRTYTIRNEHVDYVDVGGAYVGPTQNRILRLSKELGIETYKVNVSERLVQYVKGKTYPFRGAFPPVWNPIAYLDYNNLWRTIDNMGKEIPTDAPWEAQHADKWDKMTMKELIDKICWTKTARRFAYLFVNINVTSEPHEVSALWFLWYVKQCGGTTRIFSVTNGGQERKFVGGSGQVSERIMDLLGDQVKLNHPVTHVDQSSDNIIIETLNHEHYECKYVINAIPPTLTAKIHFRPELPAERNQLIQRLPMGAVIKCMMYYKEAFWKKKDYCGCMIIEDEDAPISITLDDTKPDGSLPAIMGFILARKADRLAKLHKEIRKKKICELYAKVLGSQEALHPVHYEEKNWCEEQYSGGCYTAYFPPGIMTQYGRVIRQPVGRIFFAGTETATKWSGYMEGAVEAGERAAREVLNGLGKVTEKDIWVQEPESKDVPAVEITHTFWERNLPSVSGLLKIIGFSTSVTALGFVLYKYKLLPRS
Summary of the method: (§2)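 Human liver MAO A expressed in yeast, purified. Initial oxidation rates measured polarographically (O2 uptake) at 30 °C in sodium phosphate buffer, pH 7.2, with 0.2% (w/v) Brij-35. Enzyme was added last to start the reaction, and its amount was set so rates were read within 60-120 s. Vmax came from double-reciprocal plots. TN was Vmax divided by flavin content. Flavin content was found from the optical density change on anaerobic reduction by kynuramine.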

[5] = molecular target: T3, MAO A (amine oxidase [flavin-containing] A) (Homo sapiens, UniProt P21397); test: Michaelis-Menten constant against MAO A.
T3 sequence (P21397 whole entry): T2 sequence (P21397 whole entry)
Summary of the method: as §2

[6] = molecular target: T1, Amine oxidase [flavin-containing] B; test: Ratio between TN and Km against MAO B; settings: cattle
Summary of the method: as §1

Row | Ratio [1] | TN [2] | Ratio [3] | TN [4] | Ratio [6] | SMILES | Km [5]
1 | 389 | 51.9 min⁻¹ | 1059 | 42 min⁻¹ |  | CN1CC=C(CCc2cccs2)CC1 | 
2 | 3187 | 80 min⁻¹ | 62 | 244 min⁻¹ |  | CN1CC=C(CCc2cccc3ccccc23)CC1 | 
3 | 2225 | 79 min⁻¹ | 76 | 95.9 min⁻¹ |  | CN1CC=C(CCc2ccc3ccccc3c2)CC1 | 
4 | 175 | 337 min⁻¹ | 3270 | 8.4 min⁻¹ |  | CN1CC=C(Cc2cccs2)CC1 | 
5 | 139 | 193 min⁻¹ | 1250 | 9.2 min⁻¹ |  | CN1CC=C(Cc2ccccc2)CC1 | 
6 | 3344 | 274 min⁻¹ | 326 | 121 min⁻¹ |  | CN1CC=C(Cc2ccc3ccccc3c2)CC1 | 
7 | 860 | 165 min⁻¹ |  | 146 min⁻¹ | 1964 | NCCC(=O)c1ccccc1N [KYNURAMINE] | 
8 | 98 | 153 min⁻¹ | 785 | 13.3 min⁻¹ |  | CN1CC=C(Cc2ccsc2)CC1 | 
9 | 1120 | 61 min⁻¹ | 1130 | 137 min⁻¹ |  | CN1CC=C(CCc2ccccc2)CC1 | 
10 | 2592 | 89 min⁻¹ | 105 | 443 min⁻¹ |  | CN1CC=C(Cc2cccc3ccccc23)CC1 | 
11 | 13 | 283 min⁻¹ | 963 | 10 min⁻¹ |  | NCc1ccccc1 [BENZYLAMINE] | 
12 | 228 | 50.7 min⁻¹ | 890 | 29.7 min⁻¹ |  | CN1CC=C(CCc2ccsc2)CC1 | 

Row | SMILES | Ratio [1] | TN [2] | Ratio [3] | TN [4] | Ratio [6] | Km [5]
13 | CN1CC=C(c2cccc3ccccc23)CC1 | 1893 | 55 min⁻¹ | 500 | 140 min⁻¹ |  | 
14 | CN1CC=C(c2ccsc2)CC1 | 80 and 160 | 4.17 min⁻¹ |  | 8.14 min⁻¹ |  | 
15 | CN1CC=C(c2ccc3ccccc3c2)CC1 | 2216 | 73.5 min⁻¹ | 101 | 10.2 min⁻¹ |  | 
16 | CN1CC=C(c2ccccc2)CC1 | 143 | 204 min⁻¹ | 523 | 20 min⁻¹ |  | 140 µM
17 | CN1CC=C(c2cccs2)CC1 | 28 | 12 min⁻¹ | 71 | 5.21 min⁻¹ |  | 
